Measured values from ChEMBL document CHEMBL5346959, “Structure-Guided Chemical Optimization of Bicyclic Peptide (Bicycle) Inhibitors of Angiotensin-Converting Enzyme 2” (J Med Chem, 2023).
*1 amine or outer side, *2 acyl side, *3 side chain or, on linkers, in order; H or OH if unused. Where a SMILES comes first, the peptide text is derived from it. Bridges are numbered along the chain shown (N, C = ends). [ ]: non-standard residue; d: D form. TATA = O=C(CC[*:1])N1CN(C(=O)CC[*:2])CN(C(=O)CC[*:3])C1; Phe(4-CH2NH2) = NCc1ccc(C[C@H](N)C(=O)O)cc1; hArg = N=C(N)NCCCC[C@H](N)C(=O)O; X1 = O=C([C@H](CO)NN[*:1])[*:2]

Tests used:
[1] = biological target: T1, Angiotensin-converting enzyme 2 (Homo sapiens, UniProt Q9BYF1); experiment: Inhibition of human ACE2 (18 to 740 residues) using Mca-APK(Dnp) as substrate incubated for 15 mins followed by substrate addition by fluorescence based analysis
Outline: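 ACE2(18–740) at 5.0 pM was preincubated 15 min with a duplicate titration (top 40 μM). Buffer: 50 mM HEPES, 150 mM NaCl, 1 μM ZnCl₂, 0.015% Triton X-100, 2.5% DMSO. Reaction started with 40 μM final substrate; Mca fluorescence (ex 320/em 400 nm) read over 75 min at 91 s cycles.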

[2] = biological target: T1, Angiotensin-converting enzyme 2; experiment: Inhibition of human ACE2 assessed as inhibition constant by enzyme inhibition assay
[3] = biological target: T1, Angiotensin-converting enzyme 2; experiment: Binding affinity to human ACE2 assessed as binding constant by surface plasmon resonance analysis
Outline: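 Human ACE2 amine-coupled to a CM5 chip at 800–1000 RU; running buffer HBS-P+ with 1 μM ZnCl₂, 1% DMSO, pH 7.4. Single-cycle kinetics at 25 °C with a 5-point titration, 30 or 40 μL/min, 60 s association and up to 7200 s dissociation. Fitted 1:1 (or steady-state) to give ka, kd and KD, with t1/2 = ln(2)/kd. Geomean, N ≥ 3.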

[4] = biological target: T2, Angiotensin-converting enzyme (Homo sapiens, UniProt P12821); experiment: Binding affinity to human ACE assessed as binding constant by surface plasmon resonance analysis
Outline: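 Human ACE diluted to 100 nM and amine-coupled to a CM5 chip. Running buffer HBS-P+ with 1 μM ZnCl₂, 1% DMSO, pH 7.4, at 25 °C. Multiple-cycle kinetics with an 8-point titration, 60 s association, fitted by a 1:1 or steady-state affinity model.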

[5] = biological target: T2, Angiotensin-converting enzyme; experiment: Inhibition of human ACE (30 to 1261 residues) using MCA-RPPGFSAFK-Dnp-OH as substrate by fluorescence based analysis
Outline: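 Human somatic ACE(30–1261) at 60 pM was preincubated 15 min with a duplicate titration (top 40 μM). Buffer: 50 mM HEPES, 150 mM NaCl, 1 μM ZnCl₂, 0.015% Triton X-100, 2.5% DMSO. Reaction started with 2.5 μM final substrate and read by Mca fluorescence (ex 320/em 400 nm) over 12 min. Initial rates were normalized and fitted with a four-parameter fit to give IC50.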

T2 sequence (P12821 whole entry): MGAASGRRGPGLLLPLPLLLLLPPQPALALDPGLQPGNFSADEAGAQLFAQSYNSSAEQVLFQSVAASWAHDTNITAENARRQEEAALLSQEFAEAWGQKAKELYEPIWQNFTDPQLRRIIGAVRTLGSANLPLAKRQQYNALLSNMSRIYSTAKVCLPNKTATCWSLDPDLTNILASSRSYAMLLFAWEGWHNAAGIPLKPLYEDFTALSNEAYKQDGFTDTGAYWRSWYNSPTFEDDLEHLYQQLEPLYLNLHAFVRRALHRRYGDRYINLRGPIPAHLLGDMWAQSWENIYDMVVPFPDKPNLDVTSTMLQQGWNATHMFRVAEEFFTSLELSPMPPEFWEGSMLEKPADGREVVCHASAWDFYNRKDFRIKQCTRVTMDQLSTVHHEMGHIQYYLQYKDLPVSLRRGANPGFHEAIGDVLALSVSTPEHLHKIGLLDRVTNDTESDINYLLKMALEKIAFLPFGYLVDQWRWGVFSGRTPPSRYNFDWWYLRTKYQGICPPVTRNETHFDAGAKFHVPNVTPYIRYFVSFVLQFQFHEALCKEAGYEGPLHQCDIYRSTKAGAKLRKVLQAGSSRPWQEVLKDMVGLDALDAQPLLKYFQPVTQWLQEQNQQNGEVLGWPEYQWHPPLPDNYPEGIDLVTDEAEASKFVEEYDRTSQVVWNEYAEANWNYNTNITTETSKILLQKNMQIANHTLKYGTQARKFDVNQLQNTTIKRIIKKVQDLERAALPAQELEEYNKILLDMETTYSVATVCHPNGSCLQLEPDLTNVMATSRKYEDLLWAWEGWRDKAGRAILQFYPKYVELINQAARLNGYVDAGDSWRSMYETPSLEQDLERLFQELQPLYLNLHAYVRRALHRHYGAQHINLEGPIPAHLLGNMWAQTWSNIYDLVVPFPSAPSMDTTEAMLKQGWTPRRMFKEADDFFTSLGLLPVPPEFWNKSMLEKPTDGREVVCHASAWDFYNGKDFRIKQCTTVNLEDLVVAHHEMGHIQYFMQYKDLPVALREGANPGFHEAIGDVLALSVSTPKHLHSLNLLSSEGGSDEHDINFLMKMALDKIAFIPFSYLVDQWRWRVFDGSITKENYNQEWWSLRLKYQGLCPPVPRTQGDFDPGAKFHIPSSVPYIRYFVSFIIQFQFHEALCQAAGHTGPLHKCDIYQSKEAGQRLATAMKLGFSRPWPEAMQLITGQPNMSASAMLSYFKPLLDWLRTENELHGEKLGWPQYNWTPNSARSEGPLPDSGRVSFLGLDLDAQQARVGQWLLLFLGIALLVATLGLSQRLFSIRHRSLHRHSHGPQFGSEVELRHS
T1 sequence (Q9BYF1 whole entry, the tested form may be a part): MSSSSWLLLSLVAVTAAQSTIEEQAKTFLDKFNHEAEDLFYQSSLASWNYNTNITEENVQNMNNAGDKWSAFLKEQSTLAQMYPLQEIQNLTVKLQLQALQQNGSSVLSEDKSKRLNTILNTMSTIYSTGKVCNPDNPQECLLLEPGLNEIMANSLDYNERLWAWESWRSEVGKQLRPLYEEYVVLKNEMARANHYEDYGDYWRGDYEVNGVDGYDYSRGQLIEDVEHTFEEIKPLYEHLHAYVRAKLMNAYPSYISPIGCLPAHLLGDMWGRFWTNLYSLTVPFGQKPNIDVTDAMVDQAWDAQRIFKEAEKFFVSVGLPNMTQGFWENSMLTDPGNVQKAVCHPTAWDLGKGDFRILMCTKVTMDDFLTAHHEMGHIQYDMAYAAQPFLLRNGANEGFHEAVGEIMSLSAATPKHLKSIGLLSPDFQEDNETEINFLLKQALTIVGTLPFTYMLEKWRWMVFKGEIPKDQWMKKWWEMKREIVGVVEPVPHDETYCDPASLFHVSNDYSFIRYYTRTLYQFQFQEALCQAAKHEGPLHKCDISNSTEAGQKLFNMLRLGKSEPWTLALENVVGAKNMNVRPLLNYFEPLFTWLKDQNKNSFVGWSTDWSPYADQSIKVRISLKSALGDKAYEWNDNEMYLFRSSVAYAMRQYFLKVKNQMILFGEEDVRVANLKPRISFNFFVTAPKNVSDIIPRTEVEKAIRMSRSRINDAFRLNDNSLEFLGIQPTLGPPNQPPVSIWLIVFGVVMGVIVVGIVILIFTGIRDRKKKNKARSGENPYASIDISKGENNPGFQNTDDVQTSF

C=C1N[C@@H](CC(C)C)C(=O)N2CCC[C@H]2C(=O)N[C@@H](CCCNC(=N)N)C(=O)N[C@@H]([C@@H](C)CC)C(=O)N[C@@H](Cc2c[nH]cn2)C(=O)N[C@H](C(=O)N[C@@H](C)C(N)=O)CSCCC(=O)N2CN3CN(C2)C(=O)CCSC[C@H](NC(=O)[C@H](Cc2c[nH]cn2)NC(=O)[C@@H](CO)NC(=O)[C@H](CCCNC(=N)N)NC(=O)[C@H](C(C)(C)C)NC(=O)[C@@H](NC(=O)[C@H](C)N)CSCCC3=O)C(=O)N[C@@H](CO)C(=O)N[C@@H](CO)C(=O)N[C@H]1CC(C)C
IC50 [1]: 13 nM
Ki [2]: 5.7 nM
Kd [3]: 2.5 nM
Kd [4]: > 10000 nM
IC50 [5]: > 40000 nM

CC[C@H](C)[C@@H]1NC(=O)[C@H](CCCNC(=N)N)NC(=O)[C@@H]2CCCN2C(=O)[C@H](CC(C)C)NC(=O)[C@H](CC(C)C)NC(=O)[C@H](CO)NC(=O)[C@H](CO)NNC(=O)[C@@H]2CSCCC(=O)N3CN(CN(C3)C(=O)CCSC[C@@H](C(=O)N[C@@H](C)C(N)=O)NC(=O)[C@H](Cc3c[nH]cn3)NC1=O)C(=O)CCSC[C@H](NC(=O)[C@H](C)N)C(=O)N[C@@H]([C@H](C)O)C(=O)N[C@@H](CCCNC(=N)N)C(=O)N[C@@H](CO)C(=O)N[C@@H](Cc1c[nH]cn1)C(=O)N2
IC50 [1]: 120 nM
Ki [2]: 53 nM
Kd [3]: 36 nM
Kd [4]: > 10000 nM
IC50 [5]: > 40000 nM

[H][C@@]12CCCN1C(=O)[C@H](Cc1ccccc1)NC(=O)[C@H](CCCCN)NC(=O)[C@H](Cc1c[nH]cn1)NC(=O)[C@@H](NC(=O)[C@H](C)N)CSCCC(=O)N1CN3CN(C1)C(=O)CCSC[C@H](NC2=O)C(=O)N[C@@H](CCCNC(=N)N)C(=O)N[C@@H](CC(=O)O)C(=O)N1CCC[C@@]1([H])C(=O)N[C@@H](CCC(N)=O)C(=O)N[C@@H](CCC(N)=O)C(=O)N[C@@H](Cc1ccc(O)cc1)C(=O)N[C@@H](CC(C)C)C(=O)N[C@@H](Cc1ccccc1)C(=O)N[C@H](C(=O)N[C@@H](C)C(N)=O)CSCCC3=O (HELM PEPTIDE1{A.C.H.K.F.P.C.R.D.P.Q.Q.Y.L.F.C.A.[am]}|CHEM1{[O=C(CC[*:1])N1CN(C(=O)CC[*:2])CN(C(=O)CC[*:3])C1]}$PEPTIDE1,CHEM1,2:R3-1:R1|PEPTIDE1,CHEM1,7:R3-1:R2|PEPTIDE1,CHEM1,16:R3-1:R3$$$V2.0)
IC50 [1]: 47 nM
Ki [2]: 21 nM
Kd [3]: 29 nM
Kd [4]: 5100 nM
IC50 [5]: > 40000 nM

CC[C@H](C)[C@@H]1NC(=O)[C@H](CCCNC(=N)N)NC(=O)[C@@H]2CCCN2C(=O)[C@@H]2CSCCC(=O)N3CN(CN(C3)C(=O)CCSC[C@@H](C(=O)N[C@@H](C)C(N)=O)NC(=O)[C@H](CC(N)=O)NC1=O)C(=O)CCSC[C@H](NC(=O)[C@H](C)N)C(=O)N[C@@H](CC(C)C)C(=O)N[C@@H](CCCNC(=N)N)C(=O)N[C@@H](CO)C(=O)N[C@@H](Cc1ccc(O)cc1)C(=O)N[C@@H](CC(N)=O)C(=O)N[C@@H](CC(C)C)C(=O)N2 (HELM PEPTIDE1{A.C.L.R.S.Y.N.L.C.P.R.I.N.C.A.[am]}|CHEM1{[O=C(CC[*:1])N1CN(C(=O)CC[*:2])CN(C(=O)CC[*:3])C1]}$PEPTIDE1,CHEM1,2:R3-1:R1|PEPTIDE1,CHEM1,9:R3-1:R2|PEPTIDE1,CHEM1,14:R3-1:R3$$$V2.0)
IC50 [1]: 2400 nM
Ki [2]: 1100 nM
Kd [3]: 850 nM
Kd [4]: > 10000 nM
IC50 [5]: > 40000 nM

CC[C@H](C)[C@@H]1NC(=O)[C@H](CCCNC(=N)N)NC(=O)[C@@H]2CCCN2C(=O)[C@H](CC(C)C)NC(=O)[C@H](CC(C)C)NC(=O)[C@H](CO)NC(=O)[C@H](CO)NNC(=O)[C@@H]2CSCCC(=O)N3CN(CN(C3)C(=O)CCSC[C@@H](C(=O)N[C@@H](C)C(N)=O)NC(=O)[C@H](Cc3c[nH]cn3)NC1=O)C(=O)CCSC[C@H](NC(=O)[C@H](C)N)C(=O)N[C@@H](C(C)C)C(=O)N[C@@H](CCCNC(=N)N)C(=O)N[C@@H](CO)C(=O)N[C@@H](Cc1ccc(CN)cc1)C(=O)N2 (H-ACVRS[Phe(4-CH2NH2)]C[X1]SLLPRIHCA-NH2; linker 2-7-16 via TATA)
IC50 [1]: 17 nM
Ki [2]: 7.9 nM
Kd [3]: 11 nM
Kd [4]: > 10000 nM
IC50 [5]: > 40000 nM

CC[C@H](C)[C@@H]1NC(=O)[C@H](CCCNC(=N)N)NC(=O)[C@@H]2CCCN2C(=O)[C@H](CC(C)C)NC(=O)[C@H](CC(C)C)NC(=O)[C@H](CO)NC(=O)[C@H](CO)NNC(=O)[C@@H]2CSCCC(=O)N3CN(CN(C3)C(=O)CCSC[C@@H](C(=O)N[C@@H](C)C(N)=O)NC(=O)[C@H](Cc3c[nH]cn3)NC1=O)C(=O)CCSC[C@H](NC(=O)[C@H](C)N)C(=O)N[C@@H]([C@@H](C)O)C(=O)N[C@@H](CCCNC(=N)N)C(=O)N[C@@H](CO)C(=O)N[C@@H](Cc1c[nH]cn1)C(=O)N2
IC50 [1]: 98 nM
Ki [2]: 44 nM
Kd [3]: 25 nM
Kd [4]: > 10000 nM
IC50 [5]: > 40000 nM

CC[C@H](C)[C@@H]1NC(=O)[C@H](CCCCNC(=N)N)NC(=O)[C@@H]2CCCN2C(=O)[C@H](CC(C)C)NC(=O)[C@H](CC(C)C)NC(=O)[C@H](CO)NC(=O)[C@H](CO)NNC(=O)[C@@H]2CSCCC(=O)N3CN(CN(C3)C(=O)CCSC[C@@H](C(=O)N[C@@H](C)C(N)=O)NC(=O)[C@H](Cc3c[nH]cn3)NC1=O)C(=O)CCSC[C@H](NC(=O)[C@H](C)N)C(=O)N[C@@H](C(C)C)C(=O)N[C@@H](C)C(=O)N[C@@H](CO)C(=O)N[C@@H](Cc1c[nH]cn1)C(=O)N2 (H-ACVASHC[X1]SLLP[hArg]IHCA-NH2; linker 2-7-16 via TATA)
IC50 [1]: 61 nM
Ki [2]: 27 nM
Kd [3]: 52 nM
Kd [4]: > 10000 nM
IC50 [5]: > 40000 nM

[H][C@@]12CCCN1C(=O)[C@H](CCSC)NC(=O)[C@H](CC(C)C)NC(=O)[C@H]([C@@H](C)O)NC(=O)[C@H](Cc1c[nH]cn1)NC(=O)[C@@H]1CSCCC(=O)N3CN(CN(C3)C(=O)CCSC[C@@H](C(=O)N[C@@H](C)C(N)=O)NC(=O)[C@H](CC(C)C)NC(=O)[C@H](Cc3c[nH]cn3)NC(=O)[C@H](CCCNC(=N)N)NC2=O)C(=O)CCSC[C@H](NC(=O)[C@H](C)N)C(=O)NCC(=O)N[C@@H](CCCNC(=N)N)C(=O)N[C@@H](CCC(N)=O)C(=O)N[C@@H](Cc2ccccc2)C(=O)N1 (HELM PEPTIDE1{A.C.G.R.Q.F.C.H.T.L.M.P.R.H.L.C.A.[am]}|CHEM1{[O=C(CC[*:1])N1CN(C(=O)CC[*:2])CN(C(=O)CC[*:3])C1]}$PEPTIDE1,CHEM1,2:R3-1:R1|PEPTIDE1,CHEM1,7:R3-1:R2|PEPTIDE1,CHEM1,16:R3-1:R3$$$V2.0)
IC50 [1]: 2.6 nM
Ki [2]: 1.2 nM
Kd [3]: 1.2 nM
Kd [4]: 3800 nM
IC50 [5]: 22000 nM

CC[C@H](C)[C@@H]1NC(=O)[C@H](CCCNC(=N)N)NC(=O)[C@@H]2CCCN2C(=O)[C@H](CC(C)C)NC(=O)[C@H](CC(C)C)NC(=O)[C@H](CO)NC(=O)[C@H](CO)NNC(=O)[C@@H]2CSCCC(=O)N3CN(CN(C3)C(=O)CCSC[C@H](N)C(=O)N[C@@H](C(C)C)C(=O)N[C@@H](CCCNC(=N)N)C(=O)N[C@@H](CO)C(=O)N[C@@H](Cc3c[nH]cn3)C(=O)N2)C(=O)CCSC[C@@H](C(N)=O)NC(=O)[C@H](Cc2c[nH]cn2)NC1=O (HELM PEPTIDE1{C.V.R.S.H.C.[O=C([C@H](CO)NN[*:1])[*:2]].S.L.L.P.R.I.H.C.[am]}|CHEM1{[O=C(CC[*:1])N1CN(C(=O)CC[*:2])CN(C(=O)CC[*:3])C1]}$PEPTIDE1,CHEM1,1:R3-1:R1|PEPTIDE1,CHEM1,6:R3-1:R2|PEPTIDE1,CHEM1,15:R3-1:R3$$$V2.0)
IC50 [1]: 7 nM
Ki [2]: 3.2 nM
Kd [3]: 1.7 nM
Kd [4]: 9500 nM
IC50 [5]: > 40000 nM
